The target in one data set is SARS-CoV-2 spike RBD (Severe acute respiratory syndrome coronavirus 2, UniProt P0DTC2).
The target of the next data set is Integrin α2 (ITGA2) (Homo sapiens, UniProt P17301). Description: Direct ELISA on HE25-coated plates, ITGA2. The format is binding. The following applies: negative control receptor.
The next data set relates to siRNA. The data set is described as follows: Electrophoretic mobility shift assay. The data set is classed as binding. The following applies: pH 7. In short, it runs like this:
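Negative-control siRNA mixed with peptide at 1:20–1:100 siRNA:peptide molar ratios in RNase-free water, then incubated 1 h at 4, 25, 37 or 50 °C to encapsulate. For competition, DSS, 8 M urea stock or 20% NaCl stock was added before or after encapsulation. Complexes were run in dye-free glycerol loading buffer (5% final) on 4% agarose gels stained with ethidium bromide.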

Integrin α2 (ITGA2), sequence (P17301 30-1132 limits assumed): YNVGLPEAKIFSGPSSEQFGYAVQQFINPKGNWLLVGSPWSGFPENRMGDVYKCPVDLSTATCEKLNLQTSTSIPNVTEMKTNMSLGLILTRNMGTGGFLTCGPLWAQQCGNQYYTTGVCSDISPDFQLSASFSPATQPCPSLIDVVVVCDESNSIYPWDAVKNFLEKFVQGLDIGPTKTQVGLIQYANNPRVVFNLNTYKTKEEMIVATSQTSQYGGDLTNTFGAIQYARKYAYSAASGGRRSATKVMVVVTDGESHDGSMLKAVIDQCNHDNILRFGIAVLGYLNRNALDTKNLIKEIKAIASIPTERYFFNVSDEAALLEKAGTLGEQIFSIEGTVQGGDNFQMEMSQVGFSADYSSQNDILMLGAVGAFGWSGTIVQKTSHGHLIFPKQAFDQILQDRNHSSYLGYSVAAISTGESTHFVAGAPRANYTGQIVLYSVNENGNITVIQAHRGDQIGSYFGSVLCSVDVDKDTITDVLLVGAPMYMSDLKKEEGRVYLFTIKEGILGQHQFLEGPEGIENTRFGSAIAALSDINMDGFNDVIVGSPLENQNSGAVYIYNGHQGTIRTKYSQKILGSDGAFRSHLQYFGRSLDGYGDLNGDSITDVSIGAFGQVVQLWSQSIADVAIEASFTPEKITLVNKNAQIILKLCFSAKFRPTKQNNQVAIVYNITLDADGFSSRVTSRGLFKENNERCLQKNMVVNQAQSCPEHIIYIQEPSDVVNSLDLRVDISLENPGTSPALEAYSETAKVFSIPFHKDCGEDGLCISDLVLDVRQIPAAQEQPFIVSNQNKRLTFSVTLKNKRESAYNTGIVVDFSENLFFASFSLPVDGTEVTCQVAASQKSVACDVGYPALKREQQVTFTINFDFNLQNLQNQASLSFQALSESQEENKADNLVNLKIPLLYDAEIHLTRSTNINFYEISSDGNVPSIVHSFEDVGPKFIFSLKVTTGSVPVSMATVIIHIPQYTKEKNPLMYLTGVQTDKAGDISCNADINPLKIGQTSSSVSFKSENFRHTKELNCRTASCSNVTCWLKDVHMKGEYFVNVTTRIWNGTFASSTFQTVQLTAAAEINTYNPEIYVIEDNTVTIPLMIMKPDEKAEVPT

With “stearyl-HEHHEHHEHEHGFLGRVRVLRGDKW-amide [HE25]”, on SARS-CoV-2 spike RBD, the “binding of spike RBD to HE25-coated plates” value is “recognized”. In addition, the “binding of ITGA2 to HE25” value at Integrin α2 (ITGA2) was “did not efficiently bind”. Further, in the data set with siRNA (EMSA competition, 20 mg/mL DSS before or after encapsulation, 50°C, molar ratio 1:100), the “effect of DSS on binding and preformed complex” value was “interfere with the binding and disassemble the preformed complex”. For the same substance, in the data set with siRNA (EMSA competition, 1.6 M urea before or after encapsulation, 50°C, molar ratio 1:100), the “effect of urea on binding and preformed complex” value was “hindered initial binding but did not affect the ones formed”. Further, in the data set on siRNA (EMSA competition, 4% NaCl before or after encapsulation, 50°C, molar ratio 1:100), the “effect of NaCl on binding and disassembly” value is recorded as “no notable effect on either binding or disassembly”. In the data set with siRNA (EMSA competition, urea, 4°C, molar ratio 1:100), the “effect of urea on binding” value was “not observed before encapsulation”. Further, the “encapsulation efficiency at 50°C” value in the data set on siRNA (EMSA, 50°C) is “significantly increases”.

Source of the values: article PMC11203390 (Molecular Therapy. Nucleic Acids, 2024).
